Source: ChEMBL document CHEMBL5046307 (ACS Med Chem Lett, 2022)
In brackets after ≈: the same amount, converted by molar mass.

How the values were obtained:
[1] = Oral bioavailability in Wistar rat plasma at 0.8 mg/kg by LC-MS/MS analysis; assay type: ADME, organism-based
[2] = Clearance in male Wistar rat blood at 0.4 mg/kg, iv by LC-MS/MS analysis
[3] = Lipophilicity, logD of compound; conditions: octanol/water
[4] = Inhibition of mouse electron transport chain complex 1 assessed as reduction in cellular ATP measured after 24 hrs by celltiter-glo assay
[5] = Efflux ratio of apparent permeability across basolateral to apical side over apical to basolateral side in human Caco2 cells at 2 uM incubated for 2 hrs by LC-MS/MS analysis; conditions: Caco-2
[6] = Apparent permeability across apical to basolateral side in human Caco2 cells assessed as drug recovery at 2 uM and measured for 2 hrs by LC-MS/MS analysis; conditions: Caco-2
Cytochrome P450 2C9 = Cytochrome P450 2C9 (Homo sapiens, UniProt P11712); test: Inhibition of CYP2C9 in human liver microsomes using diclofenac as substrate by LC-MS/MS analysis
Cytochrome P450 1A2 = target: T1, Cytochrome P450 1A2 (Homo sapiens, UniProt P05177); test: Inhibition of CYP1A2 in human liver microsomes using phenacetin as substrate by LC-MS/MS analysis
T1 sequence (P05177 whole entry): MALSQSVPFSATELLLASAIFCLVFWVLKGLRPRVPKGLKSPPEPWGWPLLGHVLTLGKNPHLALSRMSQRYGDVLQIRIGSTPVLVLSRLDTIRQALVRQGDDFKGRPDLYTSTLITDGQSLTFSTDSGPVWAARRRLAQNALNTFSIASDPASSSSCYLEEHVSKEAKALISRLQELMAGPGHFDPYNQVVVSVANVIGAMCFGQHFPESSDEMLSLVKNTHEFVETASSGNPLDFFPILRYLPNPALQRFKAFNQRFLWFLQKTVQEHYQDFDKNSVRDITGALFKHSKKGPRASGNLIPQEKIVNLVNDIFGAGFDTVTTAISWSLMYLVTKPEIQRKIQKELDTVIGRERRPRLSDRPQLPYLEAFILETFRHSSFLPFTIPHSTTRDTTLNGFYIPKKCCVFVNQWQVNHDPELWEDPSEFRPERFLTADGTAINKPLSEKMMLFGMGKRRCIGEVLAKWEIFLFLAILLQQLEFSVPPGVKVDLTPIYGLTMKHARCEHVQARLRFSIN

Cytochrome P450 3A4 = Cytochrome P450 3A4 (Homo sapiens, UniProt P08684); test: Inhibition of CYP3A4 in human liver microsomes using midazolam as substrate by LC-MS/MS analysis
[7] = target: T2, Nuclear receptor subfamily 1 group I member 2 (Homo sapiens, UniProt O75469); test: Transactivation of PXR (unknown origin) expressed in human DPX2 cells co-expressing luciferase gene under control of CYP3A4 promoter assessed as increase in luciferase activity incubated for 24 hrs by luminescence based analysis; conditions: dpx2, 24 h
T2 sequence (O75469 whole entry): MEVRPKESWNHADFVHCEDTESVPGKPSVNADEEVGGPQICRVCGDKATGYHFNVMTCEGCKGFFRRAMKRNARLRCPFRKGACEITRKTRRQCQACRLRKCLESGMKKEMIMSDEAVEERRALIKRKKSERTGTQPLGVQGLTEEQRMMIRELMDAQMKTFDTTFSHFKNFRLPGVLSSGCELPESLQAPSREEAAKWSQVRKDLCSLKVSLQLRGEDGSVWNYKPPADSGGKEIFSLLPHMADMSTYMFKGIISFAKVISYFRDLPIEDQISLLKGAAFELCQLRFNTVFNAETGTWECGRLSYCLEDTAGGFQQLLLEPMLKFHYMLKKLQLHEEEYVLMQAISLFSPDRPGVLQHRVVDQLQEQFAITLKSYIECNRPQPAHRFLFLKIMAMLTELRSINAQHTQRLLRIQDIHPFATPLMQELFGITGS

[8] = target: Voltage-gated inwardly rectifying potassium channel KCNH2 (Homo sapiens, UniProt Q12809); test: Inhibition of human ERG by patch-clamp assay
Cytochrome P450 2D6 = Cytochrome P450 2D6 (Homo sapiens, UniProt P10635); test: Inhibition of CYP2D6 in human liver microsomes using dextromethorphan as substrate by LC-MS/MS analysis
[9] = Inhibition of human electron transport chain complex 1 in human NCI-H1299 cells assessed as reduction in cellular ATP level measured after 24 hrs by CellTiter-Glo assay; assay type: cell-based; conditions: Homo sapiens, NCI-H1299, 24 h
Outline: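 ATP-dependent luciferase luminescence read in H1299 cells, first without (M1) and then after adding the complex II substrate succinate (M2), to separate complex I block from downstream respiratory-chain inhibition or uncoupling.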

[10] = Inhibition of rat electron transport chain complex 1 assessed as reduction in cellular ATP measured after 24 hrs by celltiter-glo assay
[11] = Solubility of the compound at pH 6.5; conditions: buffer
Cytochrome P450 2C8 = target: T3, Cytochrome P450 2C8 (Homo sapiens, UniProt P10632); test: Inhibition of CYP2C8 in human liver microsomes using amodiaquine as substrate by LC-MS/MS analysis
T3 sequence (P10632 whole entry): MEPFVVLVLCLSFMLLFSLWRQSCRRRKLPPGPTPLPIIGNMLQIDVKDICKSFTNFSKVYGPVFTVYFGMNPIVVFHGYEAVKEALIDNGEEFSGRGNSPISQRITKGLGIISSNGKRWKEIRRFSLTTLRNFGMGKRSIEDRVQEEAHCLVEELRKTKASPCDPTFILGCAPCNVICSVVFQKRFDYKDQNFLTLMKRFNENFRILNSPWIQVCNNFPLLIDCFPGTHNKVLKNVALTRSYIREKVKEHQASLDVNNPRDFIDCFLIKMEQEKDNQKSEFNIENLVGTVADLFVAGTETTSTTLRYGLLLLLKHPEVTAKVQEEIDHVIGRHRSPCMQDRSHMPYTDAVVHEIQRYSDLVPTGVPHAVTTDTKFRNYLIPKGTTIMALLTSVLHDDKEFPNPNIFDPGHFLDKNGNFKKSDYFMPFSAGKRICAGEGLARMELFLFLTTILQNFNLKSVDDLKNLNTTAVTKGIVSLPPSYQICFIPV

[12] = Plasma protein binding in mouse assessed as fraction unbound incubated for 6 to 8 hrs by LC-MS/MS analysis; assay type: ADME, cell-free; conditions: time 6-8 hrs
[13] = Volume of distribution at steady state in Wistar rat plasma at 0.4 mg/kg, iv by LC-MS/MS analysis; assay type: ADME, organism-based; conditions: read-out: Vdss
[14] = AUC in Wistar rat plasma at 0.8 mg/kg, po by LC-MS/MS analysis; assay type: ADME, organism-based; design: dose 0.8 mg/kg; conditions: in vivo
[15] = Inhibition of dog electron transport chain complex 1 assessed as reduction in cellular ATP measured after 24 hrs by celltiter-glo assay; conditions: Canis lupus familiaris
[16] = Half life in Wistar rat plasma at 0.4 mg/kg, iv by LC-MS/MS analysis; assay type: ADME, organism-based
[17] = Metabolic stability in rat hepatocyte assessed as maximum bioavailability measured up to 90 mins by LC-MS/MS analysis; assay type: ADME; conditions: rat hepatocytes, read-out: Fmax

Chain of Cytochrome P450 3A4 (P08684 whole entry): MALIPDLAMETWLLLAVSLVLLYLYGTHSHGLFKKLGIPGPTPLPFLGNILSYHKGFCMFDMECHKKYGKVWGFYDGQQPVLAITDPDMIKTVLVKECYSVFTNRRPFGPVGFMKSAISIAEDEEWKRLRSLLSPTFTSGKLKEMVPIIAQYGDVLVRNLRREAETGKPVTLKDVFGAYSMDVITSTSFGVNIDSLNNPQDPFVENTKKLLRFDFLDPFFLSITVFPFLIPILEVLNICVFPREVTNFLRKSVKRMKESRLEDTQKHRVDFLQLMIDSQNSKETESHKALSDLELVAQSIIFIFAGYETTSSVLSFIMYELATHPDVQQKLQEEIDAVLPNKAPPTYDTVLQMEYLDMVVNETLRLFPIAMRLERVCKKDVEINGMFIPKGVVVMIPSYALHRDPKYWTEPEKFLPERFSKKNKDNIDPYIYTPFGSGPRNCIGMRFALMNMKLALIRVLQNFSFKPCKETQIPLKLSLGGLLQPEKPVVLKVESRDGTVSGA
Chain of Voltage-gated inwardly rectifying potassium channel KCNH2 (Q12809 whole entry): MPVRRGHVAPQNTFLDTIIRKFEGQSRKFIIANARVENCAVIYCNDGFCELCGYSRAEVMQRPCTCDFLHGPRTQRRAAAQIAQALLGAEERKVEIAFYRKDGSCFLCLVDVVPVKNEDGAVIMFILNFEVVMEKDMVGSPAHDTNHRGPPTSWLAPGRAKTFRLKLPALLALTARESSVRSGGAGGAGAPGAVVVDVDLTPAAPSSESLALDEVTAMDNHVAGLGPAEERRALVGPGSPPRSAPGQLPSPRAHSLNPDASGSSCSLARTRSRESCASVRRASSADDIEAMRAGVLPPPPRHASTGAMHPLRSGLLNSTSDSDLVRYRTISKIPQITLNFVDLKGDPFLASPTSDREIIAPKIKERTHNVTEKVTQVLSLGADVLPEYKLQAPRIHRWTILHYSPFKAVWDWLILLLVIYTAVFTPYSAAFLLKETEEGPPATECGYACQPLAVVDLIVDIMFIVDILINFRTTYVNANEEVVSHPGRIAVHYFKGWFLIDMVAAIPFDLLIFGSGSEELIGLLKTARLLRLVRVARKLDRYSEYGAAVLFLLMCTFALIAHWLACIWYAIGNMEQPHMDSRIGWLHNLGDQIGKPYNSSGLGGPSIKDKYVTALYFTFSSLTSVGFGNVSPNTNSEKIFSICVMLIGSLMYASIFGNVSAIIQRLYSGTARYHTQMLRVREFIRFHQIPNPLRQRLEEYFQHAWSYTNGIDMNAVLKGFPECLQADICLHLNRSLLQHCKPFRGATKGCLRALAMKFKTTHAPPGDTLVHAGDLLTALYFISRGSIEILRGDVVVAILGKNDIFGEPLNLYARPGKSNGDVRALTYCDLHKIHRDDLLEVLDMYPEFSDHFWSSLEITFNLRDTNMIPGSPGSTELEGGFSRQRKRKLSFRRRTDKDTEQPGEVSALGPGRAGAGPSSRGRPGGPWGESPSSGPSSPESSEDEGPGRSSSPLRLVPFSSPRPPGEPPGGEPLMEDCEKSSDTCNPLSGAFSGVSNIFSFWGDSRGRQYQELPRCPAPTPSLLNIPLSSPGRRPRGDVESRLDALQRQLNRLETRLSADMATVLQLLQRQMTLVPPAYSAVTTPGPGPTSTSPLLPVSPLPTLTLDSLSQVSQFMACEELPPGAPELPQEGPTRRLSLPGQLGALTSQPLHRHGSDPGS
Chain of Cytochrome P450 2D6 (P10635 whole entry): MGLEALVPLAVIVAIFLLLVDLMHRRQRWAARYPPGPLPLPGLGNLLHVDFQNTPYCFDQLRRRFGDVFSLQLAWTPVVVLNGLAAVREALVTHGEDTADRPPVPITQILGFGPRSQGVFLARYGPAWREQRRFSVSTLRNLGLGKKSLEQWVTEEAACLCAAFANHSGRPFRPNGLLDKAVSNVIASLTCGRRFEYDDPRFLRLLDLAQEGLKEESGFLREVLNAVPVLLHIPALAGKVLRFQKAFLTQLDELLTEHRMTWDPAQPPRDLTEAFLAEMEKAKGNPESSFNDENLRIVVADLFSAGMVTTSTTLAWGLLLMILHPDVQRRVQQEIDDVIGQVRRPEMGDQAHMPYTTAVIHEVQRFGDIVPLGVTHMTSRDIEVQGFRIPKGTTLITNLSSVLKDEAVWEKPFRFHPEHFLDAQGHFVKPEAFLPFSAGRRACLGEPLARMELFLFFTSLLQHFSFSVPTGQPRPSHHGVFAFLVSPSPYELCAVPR
Chain of Cytochrome P450 2C9 (P11712 whole entry): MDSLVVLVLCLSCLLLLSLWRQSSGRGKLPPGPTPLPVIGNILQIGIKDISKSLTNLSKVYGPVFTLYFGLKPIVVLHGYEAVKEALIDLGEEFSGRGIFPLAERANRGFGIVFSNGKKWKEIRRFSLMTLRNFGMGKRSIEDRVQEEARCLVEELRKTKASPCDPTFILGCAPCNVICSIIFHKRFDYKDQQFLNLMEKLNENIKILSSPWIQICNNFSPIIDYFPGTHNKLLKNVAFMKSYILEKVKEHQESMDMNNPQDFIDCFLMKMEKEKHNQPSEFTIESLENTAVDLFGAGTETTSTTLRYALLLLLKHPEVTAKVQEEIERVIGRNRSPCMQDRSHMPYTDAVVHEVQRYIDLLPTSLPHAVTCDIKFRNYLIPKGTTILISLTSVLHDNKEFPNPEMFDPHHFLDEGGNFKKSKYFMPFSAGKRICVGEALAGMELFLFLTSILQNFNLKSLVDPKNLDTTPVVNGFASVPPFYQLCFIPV

Compound: c1ccc2oc(-c3csc(C4CCN(Cc5nc6ncccc6[nH]5)CC4)n3)cc2c1
- bioavailability [1]: 76%
- clearance [2]: 6.67 mL/min/kg
- logD [3]: 2.8
- IC50 [4]: 0.038 µM
- efflux ratio at 2 h, 2 µM [5]: 0.44
- Papp A→B at 2 h, 2 µM [6]: 9.2 ×10⁻⁶ cm/s
- IC50 (Cytochrome P450 2C9): 15 µM
- IC50 (Cytochrome P450 1A2): > 20 µM
- IC50 (Cytochrome P450 3A4): > 20 µM
- MEC [7]: > 50 µM
- IC50 [8]: 3 µM
- IC50 (Cytochrome P450 2D6): > 20 µM
- IC50 [9]: 0.079 µM
- IC50 [10]: 0.027 µM
- solubility [11]: 1.6 µg/mL (≈ 3.85 µM)
- IC50 (Cytochrome P450 2C8): 7.8 µM
- Fu [12]: 0.43%
- Vd [13]: 2.2 L/kg
- AUC [14]: 3.1 kg·h/L
- IC50 [15]: 0.047 µM
- half-life [16]: 6.2 h
- Fh at 1.5 h [17]: 81%
